Source: ChEMBL document CHEMBL1287651, “Synthesis and in vitro antibacterial activity of fluoroquinolone derivatives containing 3-(N'-alkoxycarbamimidoyl)-4-(alkoxyimino) pyrrolidines” (2010)
≈ marks a conversion by molar mass, not a printed value.

Tests used:
Type in all cases: functional
[1] = tested on: Enterococcus faecalis; assay: Antibacterial activity against Enterococcus faecalis 08-10 after 18 to 24 hrs by twofold serial dilution method
Outline: (§1)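 MIC determined by the standard twofold serial dilution method on agar media, screening against Gram-positive and Gram-negative strains. Levofloxacin and gemifloxacin were run alongside as reference drugs.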

[2] = tested on: Staphylococcus epidermidis; assay: Antibacterial activity against methicillin-sensitive Staphylococcus epidermidis 09-6 after 18 to 24 hrs by twofold serial dilution method
Outline: (§2)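 Standard twofold serial agar dilution method on agar media for MIC determination. Screened against representative Gram-positive and Gram-negative strains. Levofloxacin and GMFX served as control drugs.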

[3] = tested on: Staphylococcus aureus; assay: Antibacterial activity against Staphylococcus aureus ATCC […] after 18 to 24 hrs by twofold serial dilution method; outline: as §1
[4] = tested on: Staphylococcus aureus; assay: Antibacterial activity against methicillin-sensitive Staphylococcus aureus 08-2 after 18 to 24 hrs by twofold serial dilution method; outline: as §2
[5] = tested on: Klebsiella pneumoniae; assay: Antibacterial activity against Klebsiella pneumoniae 09-22 after 18 to 24 hrs by twofold serial dilution method; outline: as §1
[6] = tested on: Enterococcus faecium; assay: Antibacterial activity against Enterococcus faecium 08-7 after 18 to 24 hrs by twofold serial dilution method; outline: as §1
[7] = tested on: Pseudomonas aeruginosa; assay: Antibacterial activity against Pseudomonas aeruginosa ATCC 27853 after 18 to 24 hrs by twofold serial dilution method; outline: as §1
[8] = tested on: Pseudomonas aeruginosa; assay: Antibacterial activity against Pseudomonas aeruginosa 09-34 after 18 to 24 hrs by twofold serial dilution method; outline: as §1
[9] = tested on: Pseudomonas aeruginosa; assay: Antibacterial activity against Pseudomonas aeruginosa 09-35 after 18 to 24 hrs by twofold serial dilution method; outline: as §1
[10] = tested on: Streptococcus pneumoniae; assay: Antibacterial activity against Streptococcus pneumoniae 08-2 after 18 to 24 hrs by twofold serial dilution method; outline: as §1
[11] = tested on: Escherichia coli; assay: Antibacterial activity against Escherichia coli 08-22 after 18 to 24 hrs by twofold serial dilution method; outline: as §1
[12] = tested on: Pseudomonas aeruginosa; assay: Antibacterial activity against Pseudomonas aeruginosa 09-32 after 18 to 24 hrs by twofold serial dilution method; outline: as §1
[13] = tested on: Staphylococcus epidermidis; assay: Antibacterial activity against methicillin-sensitive Staphylococcus epidermidis 09-3 after 18 to 24 hrs by twofold serial dilution method; outline: as §2
[14] = tested on: Staphylococcus epidermidis; assay: Antibacterial activity against methicillin-resistant Staphylococcus epidermidis 09-3 after 18 to 24 hrs by twofold serial dilution method; outline: as §2
[15] = tested on: Streptococcus pneumoniae; assay: Antibacterial activity against Streptococcus pneumoniae 08-4 after 18 to 24 hrs by twofold serial dilution method; outline: as §1
[16] = tested on: Staphylococcus epidermidis; assay: Antibacterial activity against methicillin-resistant Staphylococcus epidermidis 09-2 after 18 to 24 hrs by twofold serial dilution method; outline: as §2
[17] = tested on: Escherichia coli; assay: Antibacterial activity against Escherichia coli 08-21 after 18 to 24 hrs by twofold serial dilution method; outline: as §1
[18] = tested on: Klebsiella pneumoniae; assay: Antibacterial activity against Klebsiella pneumoniae 09-21 after 18 to 24 hrs by twofold serial dilution method; outline: as §1
[19] = tested on: Staphylococcus epidermidis; assay: Antibacterial activity against methicillin-resistant Staphylococcus epidermidis 09-4 after 18 to 24 hrs by twofold serial dilution method; outline: as §2
[20] = tested on: Pseudomonas aeruginosa; assay: Antibacterial activity against Pseudomonas aeruginosa 09-33 after 18 to 24 hrs by twofold serial dilution method; outline: as §1
[21] = tested on: Enterococcus faecium; assay: Antibacterial activity against Enterococcus faecium 08-2 after 18 to 24 hrs by twofold serial dilution method; outline: as §1
[22] = tested on: Klebsiella pneumoniae; assay: Antibacterial activity against Klebsiella pneumoniae 09-23 after 18 to 24 hrs by twofold serial dilution method; outline: as §1
[23] = tested on: Escherichia coli; assay: Antibacterial activity against Escherichia coli ATCC 25922 after 18 to 24 hrs by twofold serial dilution method; outline: as §1
[24] = tested on: Staphylococcus aureus; assay: Antibacterial activity against methicillin-resistant Staphylococcus aureus 08-1 after 18 to 24 hrs by twofold serial dilution method; outline: as §2
[25] = tested on: Enterococcus faecalis; assay: Antibacterial activity against Enterococcus faecalis 08-12 after 18 to 24 hrs by twofold serial dilution method; outline: as §1

SMILES | MIC [1] [µg/mL] | MIC [2] [µg/mL] | MIC [3] [µg/mL] | MIC [4] [µg/mL] | MIC [5] [µg/mL] | MIC [6] [µg/mL] | MIC [7] [µg/mL] | MIC [8] [µg/mL] | MIC [9] [µg/mL] | MIC [10] [µg/mL] | MIC [11] [µg/mL] | MIC [12] [µg/mL] | MIC [13] [µg/mL] | MIC [14] [µg/mL] | MIC [15] [µg/mL] | MIC [16] [µg/mL] | MIC [17] [µg/mL] | MIC [18] [µg/mL] | MIC [19] [µg/mL] | MIC [20] [µg/mL] | other results
CCO/N=C1\CN(c2nc3c(cc2F)c(=O)c(C(=O)O)cn3-c2ccc(F)cc2F)CC1/C(N)=N\OCC (stereo not given) | 128 (≈ 240 µM) | 32 (≈ 60.1 µM) | 0.06 (≈ 0.113 µM) | 0.06 (≈ 0.113 µM) | 128 (≈ 240 µM) | 128 (≈ 240 µM) | 64 (≈ 120 µM) | 128 (≈ 240 µM) | 128 (≈ 240 µM) | 128 (≈ 240 µM) | 128 (≈ 240 µM) | 128 (≈ 240 µM) | 32 (≈ 60.1 µM) | 0.06 (≈ 0.113 µM) | 128 (≈ 240 µM) | 0.06 (≈ 0.113 µM) | 128 (≈ 240 µM) | 16 (≈ 30 µM) | 64 (≈ 120 µM) | 128 (≈ 240 µM) | MIC [21]: 128 µg/mL (≈ 240 µM); MIC [22]: 128 µg/mL (≈ 240 µM); MIC [23]: 16 µg/mL (≈ 30 µM); MIC [24]: 32 µg/mL (≈ 60.1 µM); MIC [25]: 128 µg/mL (≈ 240 µM)
CO/N=C1\CN(c2c(F)cc3c(=O)c(C(=O)O)cn(C4CC4)c3c2OC)CC1/C(N)=N\O (stereo not given) | > 128 | 0.25 (≈ 0.559 µM) | 0.25 (≈ 0.559 µM) | 0.25 (≈ 0.559 µM) | 1 (≈ 2.24 µM) | > 128 | 16 (≈ 35.8 µM) | > 128 | 32 (≈ 71.5 µM) | 4 (≈ 8.94 µM) | > 128 | 32 (≈ 71.5 µM) | 0.25 (≈ 0.559 µM) | 0.25 (≈ 0.559 µM) | 4 (≈ 8.94 µM) | 0.5 (≈ 1.12 µM) | > 128 | > 128 | 0.25 (≈ 0.559 µM) | > 128 | MIC [21]: > 128 µg/mL; MIC [22]: > 128 µg/mL; MIC [23]: > 128 µg/mL; MIC [24]: 0.25 µg/mL (≈ 0.559 µM); MIC [25]: > 128 µg/mL
CCO/N=C1\CN(c2c(F)cc3c(=O)c(C(=O)O)cn(C4CC4)c3c2OC)CC1/C(N)=N\O (stereo not given) | > 128 | 0.25 (≈ 0.542 µM) | 0.25 (≈ 0.542 µM) | 0.25 (≈ 0.542 µM) | 4 (≈ 8.67 µM) | > 128 | 32 (≈ 69.3 µM) | > 128 | 64 (≈ 139 µM) | 1 (≈ 2.17 µM) | > 128 | 64 (≈ 139 µM) | 0.25 (≈ 0.542 µM) | 0.25 (≈ 0.542 µM) | 1 (≈ 2.17 µM) | 0.5 (≈ 1.08 µM) | > 128 | > 128 | 0.5 (≈ 1.08 µM) | > 128 | MIC [21]: > 128 µg/mL; MIC [22]: > 128 µg/mL; MIC [23]: 128 µg/mL (≈ 277 µM); MIC [24]: 0.25 µg/mL (≈ 0.542 µM); MIC [25]: > 128 µg/mL
CO/N=C1\CN(c2c(F)cc3c(=O)c(C(=O)O)cn(C4CC4)c3c2OC)CC1/C(N)=N\OC (stereo not given) | > 128 | 0.25 (≈ 0.542 µM) | 0.125 (≈ 0.271 µM) | 0.125 (≈ 0.271 µM) | 2 (≈ 4.33 µM) | > 128 | 64 (≈ 139 µM) | > 128 | 128 (≈ 277 µM) | 8 (≈ 17.3 µM) | > 128 | 128 (≈ 277 µM) | 0.125 (≈ 0.271 µM) | 0.25 (≈ 0.542 µM) | 0.25 (≈ 0.542 µM) | 0.25 (≈ 0.542 µM) | > 128 | > 128 | 0.25 (≈ 0.542 µM) | > 128 | MIC [21]: > 128 µg/mL; MIC [22]: > 128 µg/mL; MIC [23]: 128 µg/mL (≈ 277 µM); MIC [24]: 0.25 µg/mL (≈ 0.542 µM); MIC [25]: > 128 µg/mL
CCO/N=C1\CN(c2c(F)cc3c(=O)c(C(=O)O)cn(C4CC4)c3c2OC)CC1/C(N)=N\OC (stereo not given) | 0.25 (≈ 0.526 µM) | 0.25 (≈ 0.526 µM) | 0.5 (≈ 1.05 µM) | 0.25 (≈ 0.526 µM) | 4 (≈ 8.41 µM) | > 128 | > 128 | > 128 | > 128 | 4 (≈ 8.41 µM) | > 128 | > 128 | 0.25 (≈ 0.526 µM) | 0.125 (≈ 0.263 µM) | 4 (≈ 8.41 µM) | 0.5 (≈ 1.05 µM) | > 128 | > 128 | 0.125 (≈ 0.263 µM) | > 128 | MIC [21]: > 128 µg/mL; MIC [22]: > 128 µg/mL; MIC [23]: > 128 µg/mL; MIC [24]: 0.25 µg/mL (≈ 0.526 µM); MIC [25]: 0.5 µg/mL (≈ 1.05 µM)
